ChEMBL document CHEMBL4428057, “Discovery, Synthesis, and Evaluation of 2,4-Diaminoquinazolines as a Novel Class of Pancreatic β-Cell-Protective Agents against Endoplasmic Reticulum (ER) Stress” (J Med Chem, 2016)
Activity calls are given as the source filed them. The rule behind the calls is not given here.

Experiments:
INS1 [1] = test: Protection against tunicamycin induced endoplasmic reticulum stress in rat INS-1 cells assessed as increase in cell viability at 2.5 to 20 uM after 72 hrs by MTT assay; type: functional, cell-based
Outline: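 INS-1 cells at 3×10^3/well in 384-well plates treated with Tm 0.1 µg/mL ± compound or DMSO for 72 h. MTT reagent for 3 h at 37 °C, crystal-dissolving solution for 4 h, absorbance at 570 nm. Means of 3 replicate wells, representative of 3 experiments, SD.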

INS1 [2] = test: Reversal of tunicamycin induced caspase-3 cleavage in rat INS-1 cells at 20 uM after 2 to 24 hrs by Western blot analysis; type: functional, cell-based
Outline: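 Western blots of INS-1 cells (8×10^5/60-mm dish) treated with Tm 0.1 µg/mL ± compound 20 µM or DMSO for the indicated times. Lysates with EDTA and phosphatase inhibitors; 20 µg protein on 7% SDS-PAGE, PVDF. Primary antibodies at 1:1000 against ATF4, CHOP, cleaved caspase 3 or PARP; α-tubulin loading control; HRP secondaries. Representative of 3 experiments.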

INS1 [3] = test: Reversal of tunicamycin-induced suppression of INS1 mRNA levels in rat INS-1 cells at 20 uM after 24 hrs by qRT-PCR method; type: functional, cell-based
Outline: (§1)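 INS-1 cells (4×10^5/well, 6-well plates) given Tm 0.1 µg/mL ± compound 20 µM or DMSO for 24 h. INS1, INS2, PDX1 and MafA mRNA measured by qRT-PCR with rat primers. Means of 3 replicate wells, representative of 3 independent experiments; SD.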

INS1 [4] = test: Reversal of tunicamycin-induced suppression of PDX1 mRNA levels in rat INS-1 cells at 20 uM after 24 hrs by qRT-PCR method; type: functional, cell-based; outline: as §1
Rattus norvegicus = species: Rattus norvegicus; test: Inhibition of IRE1alpha in rat INS-1 cells assessed as suppression of tunicamycin induced spliced XBP1 mRNA levels in at 20 uM after 4 to 24 hrs by agarose gel electrophoresis based RT-PCR method; type: cell-based
Outline: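 Total XBP1 mRNA amplified by RT-PCR from INS-1 cells treated with Tm 0.1 µg/mL ± compound 20 µM or DMSO for the indicated times. Unspliced and spliced forms resolved on agarose gel; cyclophilin A as internal control. Representative of 3 independent experiments.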

[5] = biological target: T1, Cyclic AMP-dependent transcription factor ATF-6 alpha (Rattus norvegicus) (UniProt G3V909); test: Inhibition of ATF6 in rat INS-1 cells assessed as suppression of tunicamycin induced Bip mRNA levels at 20 uM after 4 to 24 hrs by qRT-PCR method; type: cell-based
T1 sequence (whole entry): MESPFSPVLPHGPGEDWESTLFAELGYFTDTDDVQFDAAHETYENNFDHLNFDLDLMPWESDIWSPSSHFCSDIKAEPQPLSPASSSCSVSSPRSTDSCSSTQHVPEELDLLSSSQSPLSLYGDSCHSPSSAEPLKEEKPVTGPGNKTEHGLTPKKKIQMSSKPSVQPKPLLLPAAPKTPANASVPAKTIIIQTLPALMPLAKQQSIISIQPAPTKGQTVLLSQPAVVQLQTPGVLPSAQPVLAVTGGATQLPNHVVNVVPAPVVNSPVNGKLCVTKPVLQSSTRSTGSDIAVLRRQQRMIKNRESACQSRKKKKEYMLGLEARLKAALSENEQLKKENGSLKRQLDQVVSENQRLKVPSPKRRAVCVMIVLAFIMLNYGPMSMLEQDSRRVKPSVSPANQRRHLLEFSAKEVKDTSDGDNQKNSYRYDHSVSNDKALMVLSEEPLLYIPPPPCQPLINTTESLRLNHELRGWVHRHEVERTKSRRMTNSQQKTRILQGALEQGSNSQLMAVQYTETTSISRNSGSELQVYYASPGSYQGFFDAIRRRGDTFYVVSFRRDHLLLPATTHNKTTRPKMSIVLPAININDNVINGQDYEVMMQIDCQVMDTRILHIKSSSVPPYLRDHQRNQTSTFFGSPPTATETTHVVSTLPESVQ
Outline: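 INS-1 cells seeded at 4×10^5/well in 6-well plates, given Tm 0.1 µg/mL ± compound 20 µM or DMSO for the indicated times. Bip or GRP94 mRNA measured by qRT-PCR, expressed as fold-increase over untreated control. Means of 3 replicate wells, representative of 3 independent experiments.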

[6] = biological target: T2, Eukaryotic translation initiation factor 2-alpha kinase 3 (Rattus norvegicus) (UniProt Q9Z1Z1); test: Inhibition of PERK pathway in rat INS-1 cells assessed as reduction in tunicamycin induced CHOP mRNA levels at 20 uM after 2 to 24 hrs by qRT-PCR method; type: cell-based
T2 sequence (whole entry): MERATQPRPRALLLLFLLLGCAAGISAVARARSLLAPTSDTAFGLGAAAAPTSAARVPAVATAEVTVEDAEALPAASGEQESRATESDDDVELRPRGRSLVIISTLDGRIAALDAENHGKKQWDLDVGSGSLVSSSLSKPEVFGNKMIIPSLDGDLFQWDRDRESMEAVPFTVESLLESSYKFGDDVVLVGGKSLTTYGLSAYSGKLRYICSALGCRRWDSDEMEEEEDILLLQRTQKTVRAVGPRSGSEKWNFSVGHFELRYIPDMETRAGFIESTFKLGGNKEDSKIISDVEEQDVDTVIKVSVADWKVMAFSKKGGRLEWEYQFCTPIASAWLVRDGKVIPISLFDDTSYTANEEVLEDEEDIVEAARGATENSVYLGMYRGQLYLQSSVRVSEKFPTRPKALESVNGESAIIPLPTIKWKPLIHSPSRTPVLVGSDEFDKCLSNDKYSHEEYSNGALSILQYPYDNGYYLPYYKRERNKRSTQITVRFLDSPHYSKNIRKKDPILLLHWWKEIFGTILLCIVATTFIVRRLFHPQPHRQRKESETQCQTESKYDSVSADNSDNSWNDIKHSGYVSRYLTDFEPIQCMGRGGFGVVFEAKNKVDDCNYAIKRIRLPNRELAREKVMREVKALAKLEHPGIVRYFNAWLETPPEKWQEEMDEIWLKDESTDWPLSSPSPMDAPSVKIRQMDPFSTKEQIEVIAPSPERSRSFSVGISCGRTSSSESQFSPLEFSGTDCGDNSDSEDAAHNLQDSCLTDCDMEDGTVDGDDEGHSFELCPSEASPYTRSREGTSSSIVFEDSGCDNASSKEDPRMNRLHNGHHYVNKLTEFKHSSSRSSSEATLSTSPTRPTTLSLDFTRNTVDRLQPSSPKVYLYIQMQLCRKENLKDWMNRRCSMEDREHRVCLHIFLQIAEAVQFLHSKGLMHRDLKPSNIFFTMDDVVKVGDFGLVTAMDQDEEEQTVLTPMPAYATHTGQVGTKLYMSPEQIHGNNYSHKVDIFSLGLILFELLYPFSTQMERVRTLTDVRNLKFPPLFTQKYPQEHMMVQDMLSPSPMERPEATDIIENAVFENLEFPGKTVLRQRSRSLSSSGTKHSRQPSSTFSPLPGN
Outline: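 ATF4 or CHOP mRNA measured by qRT-PCR in INS-1 cells treated with Tm 0.1 µg/mL ± compound 20 µM or DMSO for the indicated times. Expressed as fold-increase over untreated control; means of 3 replicate wells, representative of 3 independent experiments, SD.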

inhibition [5]: Active
inhibition [6]: Active
SMILES: COc1ccc(CNc2nc(N3CCCCC3CO)nc3ccccc23)cc1 (racemic)
Activity (INS1 [1]): Active
Activity (INS1 [2]): Active
Activity (INS1 [3]): Active
Activity (INS1 [4]): Active
inhibition (Rattus norvegicus): Active
